# Laboratory results published in PubChem BioAssay AID493015 (Southern Research Specialized Biocontainment Screening …, 2011).
# Calls of active or inactive are those of the source.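 Rule for the calls: active = cell viability under 70% at any tested dose, a measure not printed in our tables; inactive = the rest.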
# System: HEp-2 cells, viability, luminescence (cytotoxicity counter-screen)
# Experiment: HEp-2 cell cytotoxicity, dose response, cytotoxicity control for RSV inhibitor project, synthesized compounds, set 4 (AID 493015)
# Procedure, shortened: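 Assay system: HEp-2 cells | Amount: 10,595 cells per well | Read-out: CC50 from 4-parameter fit, bounds fixed 0 and 100 | Compound: 8-point 1:2 series, 50–0.39 µM, 0.5% DMSO | Signal: CellTiter-Glo luminescence | Incubation: Compound exposure of 6 days at 37 °C, 5% CO2 | Medium: DMEM/F12 plus heat-inactivated FBS | Benchmarks: Cell-only wells as reference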
row,Structure (SMILES),CC50
1,O=C(Nc1ccccc1)[C@@H]1CCCN1S(=O)(=O)c1cccc2cccnc12,49 µM
2,Cc1ccc2c(c1)CCN2C(=O)[C@@H]1CCCN1S(=O)(=O)c1cccc2cccnc12,18.1 µM
3,Cc1cccc(NC(=O)[C@@H]2CCCN2S(=O)(=O)c2cccc3cccnc23)c1,27.6 µM
4,COc1ccccc1CNC(=O)C1CCN(S(=O)(=O)c2cccc3nonc23)CC1,> 50 µM (inactive)
5,CC(C)c1ccccc1NC(=O)[C@@H]1CCCN1S(=O)(=O)c1cccc2cccnc12,16.5 µM
